Source: PubChem BioAssay (The Scripps Research Institute Molecular Screening Center)
Only some compounds are listed: those with a hit (about 2.4% of all), similar ones and a draw of the others.
NPY-Y1 PAM-ag: NPY-Y1 receptor potentiators or agonists, primary screen, cell-based; activation, % at 3.6 µM; NPY-Y1 expressing cells, potentiator/agonist activation; 0.37% of 220,000 active; Neuropeptide Y receptor type 1 (Homo sapiens), P25929; in the data active = activation above about 33%, passing the limit was not always enough;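 also: cells stimulated with NPY at EC10 then isoproterenol at EC100; 0% = low agonist plus stimulus and 100% = saturating agonist plus stimulus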
NPY-Y2 antag: NPY-Y2 receptor antagonists, primary screen, cell-based | NPY-Y2 expressing cells, antagonist mode | inhibition, % at 2.7 µM | 0.99% of 140,000 active; in the data active = inhibition above about 17%;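 also: 0% = vehicle with agonist challenge and 100% = reference antagonist with challenge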
Target sequence (P49146 whole entry, looked up): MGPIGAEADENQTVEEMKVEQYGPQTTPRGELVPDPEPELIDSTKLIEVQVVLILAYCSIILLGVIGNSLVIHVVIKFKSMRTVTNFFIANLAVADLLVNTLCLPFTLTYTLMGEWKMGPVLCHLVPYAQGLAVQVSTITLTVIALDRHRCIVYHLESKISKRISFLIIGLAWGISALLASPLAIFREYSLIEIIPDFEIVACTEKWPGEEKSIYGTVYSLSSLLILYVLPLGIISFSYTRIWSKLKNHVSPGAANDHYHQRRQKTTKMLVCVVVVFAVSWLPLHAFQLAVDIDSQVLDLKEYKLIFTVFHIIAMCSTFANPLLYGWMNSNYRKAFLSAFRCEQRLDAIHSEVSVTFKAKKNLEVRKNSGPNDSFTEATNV
S1P4 ag: S1P4 receptor agonists, primary screen, cell-based; AID 1509, 2009; 0.35% of 220,000 active; activation, % at 4.98 µM; S1P4-expressing cell line, agonist reporter assay; in the data active = activation above about 11%;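 also: 0% = DMSO vehicle and 100% = reference agonist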
NPY-Y2 PAM-ag: NPY-Y2 potentiators or agonists, primary screen, cell-based; AID 1359, 2008; cells expressing NPY-Y2, potentiator/agonist read-out; 0.45% of 220,000 active; activation, % at 3.6 µM; in the data active = activation above about 27%;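 also: cells stimulated with NPY near EC25 plus isoproterenol at EC100; 0% = vehicle plus submaximal agonist and 100% = vehicle plus saturating agonist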
S1P4 antag: S1P4 receptor antagonists, primary screen, cell-based | inhibition, % at 4.98 µM | S1P4-expressing cells, antagonist mode, reporter read-out | Sphingosine 1-phosphate receptor 4 (Homo sapiens), O95977 | AID 1510, 2009 | 0.26% of 220,000 active; in the data active = inhibition above about 29%;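 also: 0% = wells stimulated with agonist and 100% = vehicle wells without agonist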
NPY-Y1 antag: NPY-Y1 receptor antagonists, primary screen, cell-based | HEK293-CNG Y1 cells, membrane potential fluorescence; NPY at EC95, then isoproterenol | inhibition, % at 3.6 µM | 1% of 200,000 active | Neuropeptide Y receptor type 1 (Homo sapiens), P25929;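 active = inhibition above the campaign mean inhibition of all tested compounds plus 3 SD, cut at about 20% in these data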;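 also: 0% = DMSO wells given NPY plus isoproterenol and 100% = isoproterenol alone without NPY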
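Assay system: HEK293 Y1/CNG channel cell line; Doses: single compound dose of 3.6 µM, 0.4% DMSO; Timing: dye 3 h, compound 60 min room temperature, stimulation 45 min; Technique: Membrane-potential fluorescent dye readout; Measure: % inhibition of NPY effect.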
NPY-Y2 confirm: NPY-Y2 potentiators or agonists, confirmation, cell-based | shares compounds with NPY-Y2 PAM-ag | 20% of 450 active | cell-based NPY-Y2 potentiator/agonist assay | activation, % at 3.6 µM; in the data active = activation above about 33%
NPY-Y1 potentiator: NPY-Y1 potentiators or agonists, counter-screen for NPY-Y2 potentiator project, cell-based, fluorescence | shares compounds with NPY-Y2 PAM-ag | Y1 HEK293-CNG cells, membrane potential fluorescence | activation, % at 3.6 µM | 20% of 450 active | AID 1651, 2009; in the data active = activation above about 45%;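 also: cells stimulated with submaximal NPY then isoproterenol with phosphodiesterase inhibitor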
NPY-Y1 agonist 2: NPY-Y1 direct agonists, selectivity assay for NPY-Y2 potentiator project, cell-based, fluorescence | shares compounds with NPY-Y2 PAM-ag | HEK293 Y1-CNGC, membrane potential fluorescence, agonism | activation, % at 3.6 µM | 37% of 450 active | AID 1702, 2009;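 active = activation above the mean of DMSO-only control wells plus 3 SD, cut at about 18% in these data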;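 also: cells stimulated with 1 µM isoproterenol plus the PDE inhibitor Ro 20-1724; 0% = isoproterenol with DMSO and no NPY and 100% = 40 nM NPY; Y1 agonists lower the membrane potential dye signal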
CNGC inh: CNGC cAMP sensor activity inhibitors, counter-screen for NPY-Y2 potentiator project, cell-based, HEK293-CNG parental, membrane potential fluorescence; shares compounds with NPY-Y2 PAM-ag; isoproterenol cAMP; inhibition, % at 3.6 µM; 32% of 450 active; AID 1703, 2009;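 active = inhibition above the control-well mean plus 3 SD of those wells, cut at about 22% in these data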;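 also: 0% = DMSO with isoproterenol and 100% = DMSO without isoproterenol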
Y2 agonist ctr: NPY-Y2 direct agonists, counter-screen for NPY-Y2 potentiator project, cell-based, fluorescence | shares compounds with NPY-Y2 PAM-ag | HEK293 Y2/CNGC cells, membrane potential fluorescence, agonist mode | activation, % at 3.6 µM | 56% of 450 active | AID 1710, 2009;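 active = activation above the mean of solvent-only control wells plus 3 SD, cut at about 10% in these data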;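 also: cells stimulated by isoproterenol with no NPY added so direct agonism is tested; 0% = DMSO with isoproterenol alone and 100% = NPY at EC100 plus isoproterenol; agonism lowers probe fluorescence through less cAMP and CNG channel opening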
* hit, by the source's call.

CC(=O)c1ccc(Oc2cnccn2)cc1 was read as NPY-Y1 PAM-ag 1, S1P4 ag -1, NPY-Y2 PAM-ag 5, S1P4 antag -16 and NPY-Y1 antag 2.
`Nc1nnn(CC(=O)N/N=C/C=C/c2ccccc2)n1` gave NPY-Y1 PAM-ag 12, S1P4 ag 0, NPY-Y2 PAM-ag -25 and S1P4 antag 3.
Cc1cccc(C)c1OCC(O)CNC(C)(C)C (configuration not stated) was read as NPY-Y1 PAM-ag 19, NPY-Y2 antag 1, S1P4 ag 0, NPY-Y2 PAM-ag 41*, S1P4 antag -15, NPY-Y1 antag 3, NPY-Y2 confirm 12, NPY-Y1 potentiator 13, NPY-Y1 agonist 2 9, CNGC inh 12 and Y2 agonist ctr 13*.
`O=C(c1cc(C2CC2)on1)N1CCN(C(c2ccccc2)c2ccccc2)CC1` gave NPY-Y1 PAM-ag -6, NPY-Y2 antag -2, S1P4 ag 4, NPY-Y2 PAM-ag 5, S1P4 antag -6 and NPY-Y1 antag -2.
`COc1cc(NC(=O)CN2C(=O)CN(C)C2=O)c(C)cc1[N+](=O)[O-]` gave NPY-Y1 PAM-ag -11, S1P4 ag 0, NPY-Y2 PAM-ag 8, S1P4 antag -1 and NPY-Y1 antag -1.
O=C(Nc1ccccc1)Nc1ncc([N+](=O)[O-])s1 was read as NPY-Y1 PAM-ag 21, S1P4 ag 1, NPY-Y2 PAM-ag 31*, S1P4 antag -6, NPY-Y1 antag 3, NPY-Y2 confirm 13, NPY-Y1 potentiator -12, NPY-Y1 agonist 2 -11, CNGC inh 8 and Y2 agonist ctr -3.
For Cc1ccc(Nc2nc(N)nc(CSc3ncccn3)n2)cc1 the results were NPY-Y1 PAM-ag 12, NPY-Y2 antag -1, S1P4 ag -2, NPY-Y2 PAM-ag -7, S1P4 antag -25 and NPY-Y1 antag 0.
For Cc1cc(C(=O)NNC(=O)Nc2ccc(Cl)cc2)no1 the results were NPY-Y1 PAM-ag -18, S1P4 ag -2, NPY-Y2 PAM-ag 97*, S1P4 antag 12, NPY-Y2 confirm -8, NPY-Y1 potentiator -5, NPY-Y1 agonist 2 -13, CNGC inh -2 and Y2 agonist ctr -5.
`CCCOP(=O)(OCCC)C(Nc1ccc(C(C)C)cc1)c1ccc([N+](=O)[O-])cc1` (configuration not stated) gave NPY-Y1 PAM-ag 28, NPY-Y2 antag 13, S1P4 ag -2, NPY-Y2 PAM-ag 35*, S1P4 antag -14, NPY-Y1 antag 9, NPY-Y2 confirm 12, NPY-Y1 potentiator 24, NPY-Y1 agonist 2 16, CNGC inh 6 and Y2 agonist ctr 8.
For CN1C/C(=N\S(=O)(=O)c2ccccc2)N(C)C1=O the results were NPY-Y1 PAM-ag 39, NPY-Y2 antag -1, S1P4 ag 1, NPY-Y2 PAM-ag 101*, S1P4 antag 1, NPY-Y1 antag 10, NPY-Y2 confirm -2, NPY-Y1 potentiator 6, NPY-Y1 agonist 2 -1, CNGC inh 1 and Y2 agonist ctr 0.
For Cc1ccc(S(=O)(=O)N(C)CC(=O)OCC(=O)N2CCCC2=O)cc1 the results were NPY-Y1 PAM-ag 4, S1P4 ag 0, NPY-Y2 PAM-ag 50*, S1P4 antag 3, NPY-Y1 antag 4, NPY-Y2 confirm -4, NPY-Y1 potentiator 1, NPY-Y1 agonist 2 -8, CNGC inh -3 and Y2 agonist ctr -2.
Screening COc1ccc(N2CCN(CC(O)COc3ccccc3[N+](=O)[O-])CC2)cc1 (configuration not stated) returned NPY-Y1 PAM-ag 39, NPY-Y2 antag 2, S1P4 ag 4, NPY-Y2 PAM-ag 37*, S1P4 antag -21, NPY-Y1 antag 0, NPY-Y2 confirm 32, NPY-Y1 potentiator 31, NPY-Y1 agonist 2 49*, CNGC inh 7 and Y2 agonist ctr 34*.
`Cc1ccc(C(=O)c2cc([N+](=O)[O-])ccc2N2CC(C)OC(C)C2)cc1` (configuration not stated) gave NPY-Y1 PAM-ag -10, NPY-Y2 antag 4, S1P4 ag -1, NPY-Y2 PAM-ag 6, S1P4 antag -7 and NPY-Y1 antag 0.
Screening O=C(N/N=C/c1ccc(Cl)c([N+](=O)[O-])c1)c1cc(-c2ccc3c4c(cccc24)CC3)n[nH]1 returned NPY-Y1 PAM-ag 36, S1P4 ag 2, NPY-Y2 PAM-ag 45*, S1P4 antag 0, NPY-Y2 confirm 15, NPY-Y1 potentiator 25, NPY-Y1 agonist 2 18*, CNGC inh 12 and Y2 agonist ctr 23*.
`Cc1ccc(OCc2nnc(SCC(=O)c3ccccc3)n2Cc2ccco2)cc1` gave NPY-Y1 PAM-ag -26, NPY-Y2 antag 5, S1P4 ag 2, NPY-Y2 PAM-ag -7, S1P4 antag -28 and NPY-Y1 antag 11.
Screening CCc1ccc(-c2nc(CN3CCC(C(=O)N4CCN(c5ccccn5)CC4)CC3)c(C)o2)cc1 returned NPY-Y1 PAM-ag -25, NPY-Y2 antag 17, S1P4 ag -2, NPY-Y2 PAM-ag -9, S1P4 antag 10 and NPY-Y1 antag 13.
For CCCCn1c(SCC(N)=O)nc2ccc(N3CCOCC3)cc2c1=O the results were NPY-Y1 PAM-ag -17, NPY-Y2 antag 4, S1P4 ag -3, NPY-Y2 PAM-ag -4, S1P4 antag 1 and NPY-Y1 antag 2.
Screening O=Cc1cc(N=Nc2ccccc2Cl)ccc1O returned NPY-Y1 PAM-ag 33, S1P4 ag 0, NPY-Y2 PAM-ag 34*, S1P4 antag 3, NPY-Y1 antag -15, NPY-Y2 confirm 42*, NPY-Y1 potentiator 51*, NPY-Y1 agonist 2 25*, CNGC inh 25* and Y2 agonist ctr 39*.
`N#Cc1c(N2CCOCC2)nc(-c2ccco2)c2c1CCCC2` gave NPY-Y1 PAM-ag -1, NPY-Y2 antag 2, S1P4 ag 1, NPY-Y2 PAM-ag 13, S1P4 antag -8 and NPY-Y1 antag 1.
